Measured values from ChEMBL document CHEMBL3826888, “New naphthalene derivatives and isoquinoline alkaloids from Ancistrocladus cochinchinensis with their anti-proliferative activity on human cancer cells” (Bioorg Med Chem Lett, 2016).
≈ marks a conversion by molar mass, not a printed value.

Columns and labels:
[1] = test system: Trypanosoma brucei brucei; experiment: Antitrypanosomal activity against Trypanosoma brucei brucei TC221; format: functional, organism-based
[2] = Antiproliferative activity against human HL60 cells assessed as cell death at 20 ug/ml after 3 days by sulforhodamine B assay relative to control; format: functional, HL-60
Outline: (§1)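 Human cancer cell lines HL-60 (promyelocytic leukemia), LU-1 (lung carcinoma) and SK-MEL-2 (melanoma) were screened by sulforhodamine B assay, with each sample at a single concentration of 20 µg/mL. The read-out was percentage cell death; samples giving over 50% death went on to dose-response testing. Ellipticine was the positive control throughout.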

Lu1 [3] = experiment: Antiproliferative activity against human Lu1 cells assessed as cell death at 20 ug/ml after 3 days by sulforhodamine B assay relative to control; format: functional; outline: as §1
SK-MEL-2 [4] = experiment: Antiproliferative activity against human SK-MEL-2 cells assessed as cell death at 20 ug/ml after 3 days by sulforhodamine B assay relative to control; format: functional; outline: as §1
Plasmodium falciparum [5] = experiment: Antiparasitic activity against Plasmodium falciparum K1; format: functional, organism-based
Plasmodium falciparum [6] = experiment: Antiparasitic activity against Plasmodium falciparum NF54 after 48 hrs by [3H]-hypoxanthine incorporation assay; format: functional, organism-based
[7] = Antiproliferative activity against human HL60 cells after 3 days by sulforhodamine B assay relative to control; format: functional, cell-based; conditions: HL-60, 72 h
Outline: (§2)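 SRB cell-proliferation assay on human cancer cell lines. Each sample was first screened at a single concentration of 20 µg/mL. Samples causing over 50% cell death then went to a dose-dependent study to derive IC50 in µg/mL. Ellipticine served as positive control throughout.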

SK-MEL-2 [8] = experiment: Antiproliferative activity against human SK-MEL-2 cells after 3 days by sulforhodamine B assay relative to control; format: functional, cell-based; conditions: SK-MEL-2, 72 h; outline: as §2
Lu1 [9] = experiment: Antiproliferative activity against human Lu1 cells after 3 days by sulforhodamine B assay relative to control; format: functional, cell-based; conditions: Lu1, 72 h; outline: as §2

Structure (SMILES) | Activity [2] | Activity (Lu1 [3]) | Activity (SK-MEL-2 [4]) | further results
COc1cc(C)cc2ccc(-c3ccc4c(c3O)[C@@H](C)N[C@H](C)C4)c(O)c12 |  |  |  | EC50 [1]: 2.6 µM
COc1cc(O)ccc1O[C@@H]1O[C@H](COC(=O)c2cc(OC)c(O)c(OC)c2)[C@@H](O)[C@H](O)[C@H]1O | <50% | <50% | <50% | 
COc1cc(O)c2c(c1-c1c(C)cc(OC)c3c(OC)cccc13)C[C@H](C)N[C@H]2C (stereo in doubt; form 1) |  |  |  | IC50 (Plasmodium falciparum [5]): 0.07 µM
Cc1cc(O[C@@H]2O[C@H](CO[C@@H]3OC[C@](O)(CO)[C@H]3O)[C@@H](O)[C@H](O)[C@H]2O)c2c(O)cccc2c1 | <50% | <50% | <50% | 
COc1cc(O)cc2cc(CO)nc(C)c12 | <50% | <50% | <50% | 
COc1cc(O)c(-c2c(C)cc(O)c3c(OC)cccc23)c2c1[C@@H](C)N(C)[C@@H](C)C2 |  |  |  | IC50 (Plasmodium falciparum [5]; Plasmodium falciparum, K1): 0.08 µM
COc1cccc2c(-c3ccc4c(c3O)[C@@H](C)N[C@H](C)C4)c(C)c(-c3c(C)c(-c4ccc5c(c4O)[C@@H](C)N[C@H](C)C5)c4cccc(OC)c4c3O)c(O)c12 |  |  |  | IC50 (Plasmodium falciparum [6]): 0.0014 µM
Cc1cc(O)c2c(c1)[C@H](O[C@@H]1O[C@H](CO[C@@H]3O[C@H](CO)[C@@H](O)[C@H](O)[C@H]3O)[C@@H](O)[C@H](O)[C@H]1O)CCC2=O | <50% | <50% | <50% | 
COc1cccc2c(-c3ccc4c(c3O)[C@@H](C)N[C@H](C)C4)c(C)cc(OC)c12 [DIONCOPHYLLINE A] |  |  |  | EC50 [1]: 3.4 µM
COc1cc([C@H]2OC[C@H]3[C@@H]2CO[C@H]3c2cc(OC)c(O[C@@H]3O[C@H](CO)[C@@H](O)[C@H](O)[C@H]3O)c(OC)c2)cc(OC)c1O | <50% | <50% | <50% | 
COc1cc(C)c(-c2ccc(O)c3c2C[C@@H](C)N[C@@H]3C)c2cccc(O)c12 [DIONCOPHYLLINE C] |  |  |  | EC50 [1]: 4.2 µM
COc1cc(O)c2c(c1-c1c(C)cc(OC)c3c(OC)cccc13)C[C@H](C)N[C@H]2C (stereo in doubt; form 2) |  |  |  | IC50 (Plasmodium falciparum [5]): 0.03 µM
COc1cc(O)c(-c2c(C)cc(OC)c3c(OC)cccc23)c2c1[C@@H](C)N[C@@H](C)C2 | >50% | >50% | >50% | IC50 [7]: 5 µg/mL (≈ 12.3 µM); IC50 (SK-MEL-2 [8]): 6.8 µg/mL (≈ 16.7 µM); IC50 (Lu1 [9]): 6.5 µg/mL (≈ 16 µM)
COc1cc(O[C@@H]2O[C@H](CO)[C@@H](O)[C@H](O)[C@H]2O)cc2cc(CO)nc(C)c12 | <50% | <50% | <50% | 
